For orientation: IC50 means the midpoint of a concentration-inhibition curve. A high value points to a need for much substance.

Like-named read-outs stand apart in the source and are kept apart here.

The text below walks through data of PMC3065953 (Inorganic chemistry, 2011).

For series [1] the following is noted: cited from earlier work; for peak potential: in water / aqueous media; for Ep, V vs. Ag/AgCl (peak reduction potential): value in parentheses, aqueous solution.
The nature of series [2]: Cyclic voltammetry in DMF. Type of series: physicochemical. As to conditions: for Ep, V vs. Ag/AgCl (peak reduction potential): DMF, 0.1 M (n-Bu4N)PF6, scan rate 100 mV/s; for reduction peak potential: vs. Ag/AgCl, in DMF.
Series [3] can be described thus: Cyclic voltammetry in aqueous solution. Type of series: physicochemical. The following applies: value in parentheses, this work (Figure S3).
Series [4] has as its system human lung carcinoma (A549) cells. As to the kind of experiment: MTT cytotoxicity assay in A549 cells. Type of series: cell-based. The following applies: 72-h exposure, mean ± SD of at least three experiments. The gist of the method: (§1)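 Cells kept in DMEM/10% FBS/1% penicillin-streptomycin at 37 °C, 5% CO2. Seeded 1500 (A549) or 2500 (MRC-5) cells/well, 24 h, then 72 h in fresh medium with graded Pt concentrations. Pt(IV) complexes diluted from 10–20 mM DMSO stocks, reference Pt(II) drug from 2 mM PBS stock. MTT 0.8 mg/mL, 4 h; formazan dissolved in DMSO/10% pH 10.5 glycine buffer; A570. Viability normalized to Pt-free wells; IC50 extrapolated from curves. ≥3 independent experiments in triplicate.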
For orientation: Formazan colour is commonly taken as a measure of viable cells.

Series [5] has as its system human normal lung fibroblasts (MRC-5) cells. As to the kind of experiment: MTT cytotoxicity assay in MRC-5 cells. Type of series: cell-based. The following applies: for cytotoxicity relative to cisplatin / IC50: MRC-5 cells; for IC50: MTT assay, 72-h exposure, mean ± SD of at least three experiments; for factor less cytotoxic in the healthy cells compared to the cancerous cells: MRC-5 vs. A549 IC50. The gist of the method:
as §1

With `CC(=O)[O][Pt]([NH2])([NH2])([Cl])([Cl])[O]C(C)=O` [Compound 1, c,c,t-[Pt(NH3)2Cl2(O2CCH3)2], reference compound], in series [1], the peak potential was −635 mV and the “Ep, V vs. Ag/AgCl (peak reduction potential)” value is −0.64 V. Also, in series [2], the “Ep, V vs. Ag/AgCl (peak reduction potential)” value was −0.72 V and the reduction peak potential was −722 mV.
`[NH2][Pt]([NH2])([Cl])([Cl])([O]C(=O)C(F)(F)F)[O]C(=O)C(F)(F)F` [Compound 2, c,c,t-[Pt(NH3)2Cl2(O2CCF3)2]]: in series [3], the “Ep, V vs. Ag/AgCl (peak reduction potential)” value is 0.01 V. In series [2], the “Ep, V vs. Ag/AgCl (peak reduction potential)” value is reported as −0.35 V and the reduction peak potential is −345 mV.
As to `[NH2][Pt]([NH2])([Cl])([Cl])([Cl])[Cl]` [Compound 3, cis-[Pt(NH3)2Cl4], reference compound], in series [1], the peak potential was −260 mV and the “Ep, V vs. Ag/AgCl (peak reduction potential)” value is −0.26 V. In addition, in series [2], the “Ep, V vs. Ag/AgCl (peak reduction potential)” value is on record as −0.45 V and the reduction peak potential was −454 mV.
As for `CC(C)(C)NC(=O)[O][Pt]([NH2])([NH2])([Cl])([Cl])[O]C(=O)NC(C)(C)C` [Compound 4], half-maximal inhibition in series [4] (IC50) required 1 ± 0.3 µM. In series [5], the “cytotoxicity relative to cisplatin” value was “more toxic”, the IC50 is 2.8 ± 0.8 µM and the “factor less cytotoxic in the healthy cells compared to the cancerous cells” value is around 2. Further, the “Ep, V vs. Ag/AgCl (peak reduction potential)” value in series [2] is recorded as −0.85 V.
Consider `[NH2][Pt]([NH2])([Cl])([Cl])([O]C(=O)NC1CCCC1)[O]C(=O)NC1CCCC1` [Compound 5], for which, in series [4], inhibition was half-maximal at 0.6 ± 0.3 µM (IC50). Further, in series [5], the “cytotoxicity relative to cisplatin” value is “more toxic”, the IC50 came out at 2.3 ± 0.7 µM and the “factor less cytotoxic in the healthy cells compared to the cancerous cells” value was around 2. Besides, the “Ep, V vs. Ag/AgCl (peak reduction potential)” value in series [2] was −0.85 V.
For the molecule `COc1ccc(NC(=O)[O][Pt]([NH2])([NH2])([Cl])([Cl])[O]C(=O)Nc2ccc(OC)cc2)cc1` [Compound 9], the IC50 in series [4] amounted to 5.3 ± 2.5 µM; in series [5] it was 9.3 ± 3.2 µM. Also, the “Ep, V vs. Ag/AgCl (peak reduction potential)” value in series [2] is listed as −0.72 V.
`[NH2][Pt]([NH2])([Cl])([Cl])([O]C(=O)Nc1cccc2ccccc12)[O]C(=O)Nc1cccc2ccccc12` [Compound 11] had an IC50 in series [4] of 4.3 ± 1.5 µM. In series [5], this molecule had an IC50 of 4.8 ± 0.3 µM. Moreover, in series [2], the “Ep, V vs. Ag/AgCl (peak reduction potential)” value was −0.63 V and the reduction peak potential is given as −625 mV.
As to `[NH2][Pt]([NH2])([OH])([OH])([Cl])[Cl]` [c,c,t-[Pt(NH3)2Cl2(OH)2]], the peak potential in series [1] is on record as −880 mV.
As for `N.N.[Cl][Pt][Cl]` [cisplatin, cis-diamminedichloroplatinum(II), reference compound], the IC50 was 7 ± 2.6 µM in series [4] and 4.3 ± 1.3 µM in series [5].
